Assays:
Format in all cases: functional
[1] = Ratio of Antiischemic potency to vasorelaxant potency.
Outline: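 Selectivity is calculated as the EC25 for lengthening time to contracture in globally ischemic isolated rat hearts divided by the IC50 for relaxing methoxamine-contracted rat aorta.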

[2] = organism: Rattus norvegicus; assay: Antiischemic potency by measurement of increase in time to contracture in globally ischemic isolated perfused rat hearts
Outline: (§1)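 Isolated rat hearts, perfused and then subjected to global ischemia. Activity is read as the lengthening of time to onset of ischemic contracture. Compounds were first tested at 10 μM. EC25 for increasing time to contracture was then determined.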

[3] = organism: Rattus norvegicus; assay: In vitro relaxation of rat aorta precontracted with methoxamine.
Outline: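 Rat aortic rings precontracted with methoxamine. IC50 is the concentration giving relaxation, reported as the mean of n = 4 or more.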

[4] = organism: Rattus norvegicus; assay: Antiischemic potency by measurement of increase in time to contracture in globally ischemic isolated perfused rat hearts at 1 uM.
Outline: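 Isolated perfused rat hearts under global ischemia, compound present at 1 μM. Cardioprotection is read as the increase in time to onset of ischemic contracture.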

[5] = organism: Rattus norvegicus; assay: Antiischemic potency by measurement of increase in time to contracture in globally ischemic isolated perfused rat hearts.; outline: as §1

Row | SMILES | IC50 [3] [nM] | Ratio [1] | EC25 [2] [nM] | Activity [4] [%] | EC25 [5] [nM]
1 | CC1(C)Oc2ccc(C#N)cc2[C@H](N(Cc2ncc[nH]2)c2ccc(Cl)cc2)[C@H]1O [BMS-191095] | > 30000 | < 0.05 | 1400 | – | –
2 | CC1CCN(S(=O)(=O)c2ccc3c(c2)[C@@H](/N=C(\NC#N)Nc2ccc(Cl)cc2)[C@H](O)C(C)(C)O3)CC1 | – | – | 650 | – | –
3 | CC1(C)Oc2ccc(S(=O)(=O)NC3CCCCC3)cc2[C@@H](/N=C(\NC#N)Nc2ccc(Cl)cc2)[C@@H]1O | 11700 | 0.19 | 2200 | – | –
4 | CCN(CC(F)(F)F)S(=O)(=O)c1ccc2c(c1)[C@@H](/N=C(\NC#N)Nc1ccc(Cl)cc1)[C@H](O)C(C)(C)O2 | – | – | 260 | – | –
5 | CC1(C)Oc2ccc(C#N)cc2[C@@H](/N=C(\NC#N)Nc2ccc(Cl)cc2)[C@@H]1O | – | 1.4 | 2500 | – | –
6 | CC1(C)Oc2ccc(S(=O)(=O)N3CCCC(Cc4ccccc4)C3)cc2[C@@H](/N=C(\NC#N)Nc2ccc(Cl)cc2)[C@@H]1O (some centres undefined) | – | – | 1100 | – | –
7 | CC(C)CN(C)S(=O)(=O)c1ccc2c(c1)[C@@H](/N=C(\NC#N)Nc1ccc(Cl)cc1)[C@H](O)C(C)(C)O2 | – | – | 250 | – | –
8 | CC1(C)Oc2ccc(S(=O)(=O)N3CCCCC3)cc2[C@@H](/N=C(\NC#N)Nc2ccc(Cl)cc2)[C@@H]1O | 1900 | 0.14 | 270 | – | –
9 | CC1(C)Oc2ccc(S(=O)(=O)N3CCCCCC3)cc2[C@@H](/N=C(\NC#N)Nc2ccc(Cl)cc2)[C@@H]1O | – | – | 600 | – | –
10 | C[C@@H]1CCC[C@H](C)N1S(=O)(=O)c1ccc2c(c1)[C@@H](/N=C(\NC#N)Nc1ccc(Cl)cc1)[C@H](O)C(C)(C)O2 | 500 | 0.68 | 340 | – | –
11 | CC(C)N(C(C)C)S(=O)(=O)c1ccc2c(c1)[C@@H](/N=C(\NC#N)Nc1ccc(Cl)cc1)[C@H](O)C(C)(C)O2 | – | – | 240 | – | –
12 | CC1(C)Oc2ccc(C#N)cc2[C@@H](N2CCCC2=O)[C@@H]1O [CROMAKALIM] | – | 278 | 8900 | – | –
13 | CC1(C)Oc2ccc(S(=O)(=O)N3CCCC3)cc2[C@@H](/N=C(\NC#N)Nc2ccc(Cl)cc2)[C@@H]1O | – | – | – | – | 330
14 | CC1(C)Oc2ccc(S(=O)(=O)N3CCOCC3)cc2[C@@H](/N=C(\NC#N)Nc2ccc(Cl)cc2)[C@@H]1O | 3100 | 0.32 | 1000 | – | –
15 | CC(C)CN(CC(C)C)S(=O)(=O)c1ccc2c(c1)[C@@H](/N=C(\NC#N)Nc1ccc(Cl)cc1)[C@H](O)C(C)(C)O2 | 9400 | 0.004 | 40 | – | –
16 | CC1CC(C)CN(S(=O)(=O)c2ccc3c(c2)[C@@H](/N=C(\NC#N)Nc2ccc(Cl)cc2)[C@H](O)C(C)(C)O3)C1 (some centres undefined) | 32100 | 0.007 | 230 | – | –

Second part, led by results:

Row | IC50 [3] [nM] | SMILES | Ratio [1] | EC25 [2] [nM] | Activity [4] [%] | EC25 [5] [nM]
17 | 3300 | CC1(C)Oc2ccc(S(=O)(=O)Nc3ccccc3)cc2[C@@H](/N=C(\NC#N)Nc2ccc(Cl)cc2)[C@@H]1O | 0.6 | 1900 | – | –
18 | > 30000 | CC1(C)Oc2ccc(S(=O)(=O)N3CCC(Cc4ccccc4)CC3)cc2[C@@H](/N=C(\NC#N)Nc2ccc(Cl)cc2)[C@@H]1O | – | 940 | – | –
19 | 7100 | CC1(C)Oc2ccc(C(=O)c3ccccc3)cc2[C@@H](/N=C(\NC#N)Nc2ccc(Cl)cc2)[C@@H]1O | 0.13 | 900 | – | –
20 | 5400 | CC(C)(C)C(=O)c1ccc2c(c1)[C@@H](/N=C(\NC#N)Nc1ccc(Cl)cc1)[C@H](O)C(C)(C)O2 | 0.33 | 1800 | – | –
21 | > 100000 | CC1(C)Oc2ccc(C(=O)Nc3ccccc3)cc2[C@@H](/N=C(\NC#N)Nc2ccc(Cl)cc2)[C@@H]1O | – | >10000 | – | –
22 | 500 | CC1(C)Oc2ccc(S(=O)(=O)c3ccccc3)cc2[C@@H](/N=C(\NC#N)Nc2ccc(Cl)cc2)[C@@H]1O | 1.6 | 800 | – | –
23 | 6800 | CC1(C)Oc2ccc(C(=O)Cc3ccccc3)cc2[C@@H](/N=C(\NC#N)Nc2ccc(Cl)cc2)[C@@H]1O | 0.06 | 400 | – | –
24 | 41300 | CC1(C)Oc2ccc(S(N)(=O)=O)cc2[C@@H](/N=C(\NC#N)Nc2ccc(Cl)cc2)[C@@H]1O | – | >10000 | – | –
25 | 44100 | COP(=O)(c1ccccc1)c1ccc2c(c1)[C@@H](/N=C(\NC#N)Nc1ccc(Cl)cc1)[C@H](O)C(C)(C)O2 (some centres undefined) | 0.05 | 2400 | – | –
26 | 10700 | C=C(c1ccccc1)c1ccc2c(c1)[C@@H](/N=C(\NC#N)Nc1ccc(Cl)cc1)[C@H](O)C(C)(C)O2 | – | – | 3 | –
27 | 1100 | CCN(CC)S(=O)(=O)c1ccc2c(c1)[C@@H](/N=C(\NC#N)Nc1ccc(Cl)cc1)[C@H](O)C(C)(C)O2 | 0.27 | 300 | – | –
28 | 10000 | CC1(C)Oc2ccc(Cc3ccccc3)cc2[C@@H](/N=C(\NC#N)Nc2ccc(Cl)cc2)[C@@H]1O | 1.1 | 11100 | – | –

Reference: ChEMBL document CHEMBL1132383, “Cardioselective antiischemic ATP-sensitive potassium channel (K(ATP)) openers. 6. Effect of modifications at C6 of benzopyranyl cyanoguanidines” (J Med Chem, 1999)
